Measured values as given in ChEMBL document CHEMBL4428035, “Urea derivates of ursolic, oleanolic and maslinic acid induce apoptosis and are selective cytotoxic for several human tumor cell lines” (Eur J Med Chem, 2016).
The source made the active and inactive calls. The calls are words filed in the database; no cut-off is given here.

Legend:
A2780 [1] = assay: Induction of apoptosis in human A2780 cells assessed as necrotic cells at 10 uM after 24 hrs by Annexin V/propidium iodide staining based flow cytometry relative to control; type: functional
In short: (§1)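 Annexin V/propidium iodide staining of A2780 cells exposed to 10 µM compound for 24 h and 48 h, read by flow cytometry. Viable, apoptotic, necrotic and secondary-necrotic fractions were reported as relative changes versus untreated control (%).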

NIH3T3 = assay: Cytotoxicity against mouse NIH/3T3 cells assessed as reduction in cell proliferation after 96 hrs by sulforhodamine B assay; type: ADME, cell-based; settings: NIH3T3, 96 h
A2780 [2] = assay: Cell cycle arrest in human A2780 cells assessed as increase in subG1 phase at 10 uM after 48 hrs by FACS analysis; type: functional, cell-based
In short: (§2)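 Living A2780 cells treated with 10 µM test agent for 24 h and 48 h, then examined for cell-cycle distribution by FACS. Phase populations (Sub-G1, G1/G0, S, G2/M) were quantified by model fitting and expressed as arithmetic means of the population distribution (%).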

A2780 [3] = assay: Cell cycle arrest in human A2780 cells assessed as decrease in G1/G0 phase at 10 uM after 48 hrs by FACS analysis; type: functional, cell-based; in short: as §2
A549 = assay: Cytotoxicity against human A549 cells assessed as reduction in cell proliferation after 96 hrs by sulforhodamine B assay; type: functional, cell-based; settings: A549, 96 h
A2780 [4] = assay: Induction of apoptosis in human A2780 cells assessed as secondary necrotic cells at 10 uM after 24 hrs by Annexin V/propidium iodide staining based flow cytometry relative to control; type: functional; in short: as §1
MCF7 = assay: Cytotoxicity against human MCF7 cells assessed as reduction in cell proliferation after 96 hrs by sulforhodamine B assay; type: functional, cell-based; settings: MCF7, 96 h
A2780 [5] = assay: Induction of apoptosis in human A2780 cells assessed as secondary necrotic cells at 10 uM after 48 hrs by Annexin V/propidium iodide staining based flow cytometry relative to control; type: functional; in short: as §1
A2780 [6] = assay: Induction of apoptosis in human A2780 cells assessed as apoptotic cells at 10 uM after 24 hrs by Annexin V/propidium iodide staining based flow cytometry relative to control; type: functional; in short: as §1
A2780 [7] = assay: Induction of apoptosis in human A2780 cells assessed as apoptotic cells at 10 uM after 48 hrs by Annexin V/propidium iodide staining based flow cytometry relative to control; type: functional; in short: as §1
A2780 [8] = assay: Induction of apoptosis in human A2780 cells assessed as necrotic cells at 10 uM after 48 hrs by Annexin V/propidium iodide staining based flow cytometry relative to control; type: functional; in short: as §1
A2780 [9] = assay: Cell cycle arrest in human A2780 cells assessed as increase in S phase at 10 uM after 24 hrs by FACS analysis; type: functional, cell-based; in short: as §2
A2780 [10] = assay: Cytotoxicity against human A2780 cells assessed as reduction in cell proliferation after 96 hrs by sulforhodamine B assay; type: functional, cell-based; settings: A2780, 96 h
HT-29 = assay: Cytotoxicity against human HT-29 cells assessed as reduction in cell proliferation after 96 hrs by sulforhodamine B assay; type: functional, cell-based; settings: HT-29, 96 h
A2780 [11] = assay: Cell cycle arrest in human A2780 cells assessed as decrease in G2/M phase at 10 uM after 24 hrs by FACS analysis; type: functional, cell-based; in short: as §2
A2780 [12] = assay: Cell cycle arrest in human A2780 cells assessed as decrease in G1/G0 phase at 10 uM after 24 hrs by FACS analysis; type: functional, cell-based; in short: as §2
A2780 [13] = assay: Cell cycle arrest in human A2780 cells assessed as decrease in S phase at 10 uM after 48 hrs by FACS analysis; type: functional, cell-based; in short: as §2
A2780 [14] = assay: Induction of apoptosis in human A2780 cells assessed as viable cells at 10 uM after 24 hrs by Annexin V/propidium iodide staining based flow cytometry relative to control; type: functional; settings: A2780, 24 h, read-out: Activity; in short: as §1
A2780 [15] = assay: Induction of apoptosis in human A2780 cells assessed as viable cells at 10 uM after 48 hrs by Annexin V/propidium iodide staining based flow cytometry relative to control; type: functional; settings: A2780, 48 h, read-out: Activity; in short: as §1
SW-1736 = assay: Cytotoxicity against human SW1736 cells assessed as reduction in cell proliferation after 96 hrs by sulforhodamine B assay; type: functional, cell-based; settings: SW-1736, 96 h
FaDu = assay: Cytotoxicity against human FADU cells assessed as reduction in cell proliferation after 96 hrs by sulforhodamine B assay; type: functional, cell-based
518A2 = assay: Cytotoxicity against human 518A2 cells assessed as reduction in cell proliferation after 96 hrs by sulforhodamine B assay; type: functional, cell-based; settings: 518A2, 96 h
A2780 [16] = assay: Induction of apoptosis in human A2780 cells assessed as caspase-3 activation up to 72 hrs by flow cytometry; type: functional, cell-based
In short: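 Caspase activation in A2780 cells was measured by flow cytometry after 24, 48 and 72 h of treatment.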

[17] = Selectivity index, ratio of EC50 for mouse NIH/3T3 cells to EC50 for human A2780 cells; settings: NIH/3T3 cells versus A2780 cells
[18] = Selectivity index, ratio of EC50 for mouse NIH/3T3 cells to EC50 for human MCF7 cells; settings: NIH/3T3 cells versus MCF7 cells
[19] = Selectivity index, ratio of EC50 for mouse NIH/3T3 cells to EC50 for human A549 cells; settings: NIH/3T3 cells versus A549 cells
[20] = Selectivity index, ratio of EC50 for mouse NIH/3T3 cells to EC50 for human HT-29 cells; settings: NIH/3T3 cells versus HT-29 cells
[21] = Selectivity index, ratio of EC50 for mouse NIH/3T3 cells to EC50 for human FADU cells
[22] = Selectivity index, ratio of EC50 for mouse NIH/3T3 cells to EC50 for human SW1736 cells
[23] = Selectivity index, ratio of EC50 for mouse NIH/3T3 cells to EC50 for human 518A2 cells

Compound	Activity (A2780 [1]) [%]	EC50 (NIH3T3) [µM]	Activity (A2780 [2])	Activity (A2780 [3])	EC50 (A549) [µM]	Activity (A2780 [4]) [%]	EC50 (MCF7) [µM]	Activity (A2780 [5]) [%]	Activity (A2780 [6]) [%]	Activity (A2780 [7]) [%]	Activity (A2780 [9])	EC50 (A2780 [10]) [µM]	EC50 (HT-29) [µM]	Activity (A2780 [11])	Activity (A2780 [12])	Activity (A2780 [13])	change in viable cells vs control (%) at 10 µM (A2780 [14]) [%]	EC50 (SW-1736) [µM]	EC50 (FaDu) [µM]	EC50 (518A2) [µM]	also measured
CC(=O)O[C@H]1C[C@]2(C)[C@H]3CC=C4[C@@H]5CC(C)(C)CC[C@]5(C(=O)NCc5ccccc5)CC[C@@]4(C)[C@]3(C)CC[C@H]2C(C)(C)[C@@H]1OC(C)=O	1	7.7	Active	Active	8.8	9	7.6	29	4	45	Active	1.1	5.2	Active	Active	Active	-12	5.2	3.3	2.3	Activity (A2780 [8]): 0%; viability at 10 µM (A2780 [15]): -75%
CC(=O)O[C@H]1C[C@]2(C)[C@H]3CC=C4[C@@H]5CC(C)(C)CC[C@]5(NC(=O)Oc5ccccc5)CC[C@@]4(C)[C@]3(C)CC[C@H]2C(C)(C)[C@H]1OC(C)=O	-1	15.4	Active	Active	8.5	3	5.8	–	2	–	Active	2.4	8.5	Active	Active	Active	-4	7.3	–	4.4	–
CC(=O)O[C@H]1C[C@]2(C)[C@H]3CC=C4[C@@H]5CC(C)(C)CC[C@]5(NC(=O)Nc5ccccc5)CC[C@@]4(C)[C@]3(C)CC[C@H]2C(C)(C)[C@H]1OC(C)=O	-1	> 120	Active	Active	4.4	11	2.8	–	33	–	Active	0.9	2.3	Active	Active	Active	-43	2.8	–	1.2	Activity (A2780 [16]): inactive
CC(=O)O[C@@H]1C[C@]2(C)[C@H]3CC=C4[C@@H]5CC(C)(C)CC[C@]5(C(=O)NCc5ccccc5)CC[C@@]4(C)[C@]3(C)CC[C@H]2C(C)(C)[C@H]1OC(C)=O	–	33.8	–	–	2.5	–	7.7	–	–	–	–	0.5	4.7	–	–	–	–	–	3.1	1.5	selectivity ratio [17]: 70
CC(=O)O[C@@H]1[C@H](OC(C)=O)C[C@]2(C)[C@H]3CC=C4[C@@H]5CC(C)(C)CC[C@]5(C(=O)NCc5ccccc5)CC[C@@]4(C)[C@]3(C)CC[C@H]2C1(C)C	1	11.4	Active	Active	15.6	10	7.8	20	5	45	Active	1.9	7.7	Active	Active	Active	-16	20.7	5.5	5.7	Activity (A2780 [8]): -1%; viability at 10 µM (A2780 [15]): -65%
COCO[C@@H]1C[C@]2(C)[C@H]3CC=C4[C@@H]5CC(C)(C)CC[C@]5(C(=O)NCc5ccccc5)CC[C@@]4(C)[C@]3(C)CC[C@H]2C(C)(C)[C@H]1O	–	16.5	–	–	12.8	–	5.5	–	–	–	–	–	5.2	–	–	–	–	5.4	3.3	3.2	selectivity ratio [18]: 5; selectivity ratio [19]: 5; selectivity ratio [20]: 5; selectivity ratio [17]: 5
COCCO[C@@H]1C[C@]2(C)[C@H]3CC=C4[C@@H]5CC(C)(C)CC[C@]5(C(=O)NCc5ccccc5)CC[C@@]4(C)[C@]3(C)CC[C@H]2C(C)(C)[C@H]1OCCOC	–	15.5	–	–	4.9	–	6.8	–	–	–	–	2.7	4.9	–	–	–	–	4.6	–	3.5	selectivity ratio [18]: 5; selectivity ratio [19]: 5; selectivity ratio [20]: 5; Ratio EC50 [21]: 5; selectivity ratio [17]: 5; Ratio EC50 [22]: 5; Ratio EC50 [23]: 5
CC(=O)O[C@H]1C[C@]2(C)[C@H]3CC=C4[C@@H]5CC(C)(C)CC[C@]5(C(=O)NCc5ccccc5)CC[C@@]4(C)[C@]3(C)CC[C@H]2C(C)(C)[C@H]1OC(C)=O	-1	9.4	Active	Active	5.6	6	3.5	23	5	55	Active	0.5	3.7	Active	Active	Active	-11	3.4	2	0.9	Activity (A2780 [8]): 1%; viability at 10 µM (A2780 [15]): -79%
